{"source": "ChEMBL document CHEMBL1121813", "about": "“Dihydrochalcone sweeteners. A study of the atypical temporal phenomena” (1981)", "type_in_all_cases": "functional", "key": {"Homo sapiens [1]": {"species_on_record": "Homo sapiens", "assay": "Experimentally determined perceived intensity of compound at a concentration of 2000 ppm (mean value)", "procedure,_shortened": "(§1)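 Trained human sensory panel of judges tasted aqueous solutions of the compound. Samples had to be ≥95 weight % pure (HPLC, proton titration, Karl Fischer), non-mutagenic in five Salmonella typhimurium strains with and without microsomal activation, and non-toxic in a single-oral-dose mouse test. Perceived intensity (Ip) was read from time–intensity curves at 4- or 6-s intervals and averaged. Outliers at the 95% level were rejected by t-value. Values reported as mean (2Sm).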"}, "Homo sapiens [2]": {"species_on_record": "Homo sapiens", "assay": "Percentage of judgments reporting an aftertaste at a concentration of 2000 ppm and character thereof", "procedure,_shortened": "(§2)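 Trained judges tasted aqueous solutions of the compounds, which had to be ≥95 weight percent pure and to have passed mutagenicity and single oral dose toxicity screening. The value is the percentage of panel judgments reporting an aftertaste. Where given, its character is recorded as sweet, bitter or bitter-sweet.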"}, "Homo sapiens [3]": {"species_on_record": "Homo sapiens", "assay": "Number of taste judgments per compound"}, "Homo sapiens [4]": {"species_on_record": "Homo sapiens", "assay": "Experimentally determined perceived intensity of compound at a concentration of 252 ppm (mean value)", "procedure,_shortened": "as §1"}, "Homo sapiens [5]": {"species_on_record": "Homo sapiens", "assay": "Intensity calculated on a molar basis relative to a 0.25 M sucrose solution at a concentration of 252 ppm (mean value)", "procedure,_shortened": "(§3)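 Trained human judges tasted aqueous solutions of the test compound; compounds were first required to be ≥95 weight percent pure and free of mutagenicity (five Salmonella typhimurium strains, ± microsomal activation) and of single oral dose mouse toxicity. Molar intensity I_m = perceived intensity × (0.25 M sucrose / compound molar concentration). The mean is reported with 2S_m limits; outliers were rejected at 95% confidence by t-value.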"}, "Homo sapiens [6]": {"species_on_record": "Homo sapiens", "assay": "Intensity calculated on a weight basis relative to an 85500 ppm sucrose solution at a concentration of 252 ppm (mean value)", "procedure,_shortened": "(§4)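 Trained human panel tasted aqueous solutions of purity-checked (≥95 weight percent) compounds cleared for mutagenicity and mouse oral toxicity. Weight-basis intensity I_w = perceived intensity × (85500 ppm sucrose / compound concentration in ppm). The mean is reported with 2S_m limits; data deviating excessively at 95% confidence were rejected by the t-value method.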"}, "Homo sapiens [7]": {"species_on_record": "Homo sapiens", "assay": "Sweet character at a concentration of 252 ppm (mean value)", "procedure,_shortened": "(§5)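 Trained human sensory panel (Swartz method) tasted dilute aqueous solutions of the compounds, which had to be ≥95 weight percent pure and free of mutagenicity and toxicity. Taste character is reported as the mean value with 2S_m limits. Data deviating excessively at the 95% confidence level were rejected by the t-value method.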"}, "Homo sapiens [8]": {"species_on_record": "Homo sapiens", "assay": "Other taste character at a concentration of 252 ppm (mean value)", "procedure,_shortened": "as §5"}, "Homo sapiens [9]": {"species_on_record": "Homo sapiens", "assay": "Salty character at a concentration of 252 ppm (mean value)", "procedure,_shortened": "as §5"}, "Homo sapiens [10]": {"species_on_record": "Homo sapiens", "assay": "Sweet / Bitter character at a concentration of 252 ppm (mean value); 6/94"}, "Homo sapiens [11]": {"species_on_record": "Homo sapiens", "assay": "Bitter character at a concentration of 252 ppm (mean value)", "procedure,_shortened": "(§6)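 Trained human panel tasted aqueous solutions. Each judge reported whether there was an aftertaste and its character (sweet, bitter or bitter-sweet). The value is the percentage of judgments reporting a bitter aftertaste.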"}, "Homo sapiens [12]": {"species_on_record": "Homo sapiens", "assay": "Sour character at a concentration of 252 ppm (mean value)", "procedure,_shortened": "as §5"}, "Homo sapiens [13]": {"species_on_record": "Homo sapiens", "assay": "Percentage of judgments reporting an aftertaste at a concentration of 252 ppm and character thereof", "procedure,_shortened": "as §2"}, "Homo sapiens [14]": {"species_on_record": "Homo sapiens", "assay": "Intensity calculated on a molar basis relative to a 0.25 M sucrose solution at a concentration of 1011 ppm (mean value)", "procedure,_shortened": "as §3"}, "Homo sapiens [15]": {"species_on_record": "Homo sapiens", "assay": "Percentage of judgments reporting an aftertaste at a concentration of 1011 ppm and character thereof; Bitter-sweet", "procedure,_shortened": "as §2"}, "Homo sapiens [16]": {"species_on_record": "Homo sapiens", "assay": "Bitter character at a concentration of 1011 ppm (mean value)", "procedure,_shortened": "as §6"}, "Homo sapiens [17]": {"species_on_record": "Homo sapiens", "assay": "Sweet / Bitter character at a concentration of 1011 ppm (mean value)"}, "Homo sapiens [18]": {"species_on_record": "Homo sapiens", "assay": "Sweet character at a concentration of 1011 ppm (mean value)"}, "Homo sapiens [19]": {"species_on_record": "Homo sapiens", "assay": "Experimentally determined perceived intensity of compound at a concentration of 1011 ppm (mean value)", "procedure,_shortened": "as §1"}, "Homo sapiens [20]": {"species_on_record": "Homo sapiens", "assay": "Other taste character at a concentration of 1011 ppm (mean value)", "procedure,_shortened": "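Trained human panel tasted aqueous solutions of each compound. Aftertaste is scored as the percentage of judgments reporting one, with its character coded sweet (s), bitter (b) or bitter-sweet (bs).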"}, "Homo sapiens [21]": {"species_on_record": "Homo sapiens", "assay": "Sour character at a concentration of 1011 ppm (mean value)"}, "Homo sapiens [22]": {"species_on_record": "Homo sapiens", "assay": "Salty character at a concentration of 1011 ppm (mean value)"}, "Homo sapiens [23]": {"species_on_record": "Homo sapiens", "assay": "Intensity calculated on a weight basis relative to an 85500 ppm sucrose solution at a concentration of 1011 ppm (mean value)", "procedure,_shortened": "as §4"}, "Homo sapiens [24]": {"species_on_record": "Homo sapiens", "assay": "Experimentally determined perceived intensity of compound at a concentration of 720 ppm (mean value)", "procedure,_shortened": "as §1"}, "Homo sapiens [25]": {"species_on_record": "Homo sapiens", "assay": "Sour character at a concentration of 720 ppm (mean value)"}, "Homo sapiens [26]": {"species_on_record": "Homo sapiens", "assay": "Intensity calculated on a weight basis relative to an 85500 ppm sucrose solution at a concentration of 720 ppm (mean value)", "procedure,_shortened": "as §4"}, "Homo sapiens [27]": {"species_on_record": "Homo sapiens", "assay": "Other taste character at a concentration of 720 ppm (mean value)", "procedure,_shortened": "as §5"}, "Homo sapiens [28]": {"species_on_record": "Homo sapiens", "assay": "Sweet character at a concentration of 720 ppm (mean value)"}, "Homo sapiens [29]": {"species_on_record": "Homo sapiens", "assay": "Sweet / Bitter character at a concentration of 720 ppm (mean value); 50/50"}, "Homo sapiens [30]": {"species_on_record": "Homo sapiens", "assay": "Percentage of judgments reporting an aftertaste at a concentration of 720 ppm and character thereof"}, "Homo sapiens [31]": {"species_on_record": "Homo sapiens", "assay": "Salty character at a concentration of 720 ppm (mean value)"}, "Homo sapiens [32]": {"species_on_record": "Homo sapiens", "assay": "Bitter character at a concentration of 720 ppm (mean value)", "procedure,_shortened": "as §6"}, "Homo sapiens [33]": {"species_on_record": "Homo sapiens", "assay": "Intensity calculated on a molar basis relative to a 0.25 M sucrose solution at a concentration of 720 ppm (mean value)", "procedure,_shortened": "as §3"}, "Homo sapiens [34]": {"species_on_record": "Homo sapiens", "assay": "Salty character at a concentration of 250 ppm (mean value)", "procedure,_shortened": "as §5"}, "Homo sapiens [35]": {"species_on_record": "Homo sapiens", "assay": "Intensity calculated on a weight basis relative to an 85500 ppm sucrose solution at a concentration of 250 ppm (mean value)", "procedure,_shortened": "as §4"}, "Homo sapiens [36]": {"species_on_record": "Homo sapiens", "assay": "Sour character at a concentration of 250 ppm (mean value)", "procedure,_shortened": "as §5"}, "Homo sapiens [37]": {"species_on_record": "Homo sapiens", "assay": "Percentage of judgments reporting an aftertaste at a concentration of 250 ppm and character thereof", "procedure,_shortened": "as §2"}, "Homo sapiens [38]": {"species_on_record": "Homo sapiens", "assay": "Bitter character at a concentration of 250 ppm (mean value)", "procedure,_shortened": "as §6"}, "Homo sapiens [39]": {"species_on_record": "Homo sapiens", "assay": "Other taste character at a concentration of 250 ppm (mean value)", "procedure,_shortened": "as §5"}, "Homo sapiens [40]": {"species_on_record": "Homo sapiens", "assay": "Sweet character at a concentration of 250 ppm (mean value)", "procedure,_shortened": "as §5"}, "Homo sapiens [41]": {"species_on_record": "Homo sapiens", "assay": "Experimentally determined perceived intensity of compound at a concentration of 250 ppm (mean value)", "procedure,_shortened": "as §1"}, "Homo sapiens [42]": {"species_on_record": "Homo sapiens", "assay": "Intensity calculated on a molar basis relative to a 0.25 M sucrose solution at a concentration of 250 ppm (mean value)", "procedure,_shortened": "as §3"}, "Homo sapiens [43]": {"species_on_record": "Homo sapiens", "assay": "Sweet / Bitter character at a concentration of 250 ppm (mean value); 69/31"}}}
{"compound": "COc1ccc(CNC(=O)c2c(O)cc(OCC(=O)[O-])cc2O)cc1O.[Na+]", "values": [{"measurement": "IP", "setting": "Homo sapiens [1]", "value": 0}, {"measurement": "Judgments", "setting": "Homo sapiens [2]", "value": 0}, {"measurement": "Judgments", "setting": "Homo sapiens [3]", "value": 1}]}
{"compound": "COc1ccc(CCC(=O)c2c(O)cc(OCC(=O)[O-])cc2O)cc1N.[Na+]", "values": [{"measurement": "IP", "setting": "Homo sapiens [4]", "value": 0.08}, {"measurement": "IM", "setting": "Homo sapiens [5]", "value": 230}, {"measurement": "IW", "setting": "Homo sapiens [6]", "value": 200}, {"measurement": "Judgments", "setting": "Homo sapiens [3]", "value": 12}, {"measurement": "Taste character", "setting": "Homo sapiens [7]", "value": 5}, {"measurement": "Taste character", "setting": "Homo sapiens [8]", "value": 15}, {"measurement": "Taste character", "setting": "Homo sapiens [9]", "value": 1}, {"measurement": "Taste character", "setting": "Homo sapiens [10]", "value": 6}, {"measurement": "Taste character", "setting": "Homo sapiens [11]", "value": 79}, {"measurement": "Taste character", "setting": "Homo sapiens [12]", "value": 0}, {"measurement": "Judgments", "setting": "Homo sapiens [13]", "value": 58}]}
{"compound": "COc1ccc(CCc2noc3cc(OCCCS(=O)(=O)[O-])cc(O)c23)cc1O.[K+]", "values": [{"measurement": "IM", "setting": "Homo sapiens [14]", "value": 56}, {"measurement": "Judgments", "setting": "Homo sapiens [3]", "value": 12}, {"measurement": "Judgments", "setting": "Homo sapiens [15]", "value": 100}, {"measurement": "Taste character", "setting": "Homo sapiens [16]", "value": 38}, {"measurement": "Taste character", "setting": "Homo sapiens [17]", "value": 52}, {"measurement": "Taste character", "setting": "Homo sapiens [18]", "value": 41}, {"measurement": "IP", "setting": "Homo sapiens [19]", "value": 0.49}, {"measurement": "Taste character", "setting": "Homo sapiens [20]", "value": 21}, {"measurement": "Taste character", "setting": "Homo sapiens [21]", "value": 0}, {"measurement": "Taste character", "setting": "Homo sapiens [22]", "value": 0}, {"measurement": "IW", "setting": "Homo sapiens [23]", "value": 41}]}
{"compound": "COc1ccc(CCC(=O)c2c(O)cc(OCCCN)cc2O)cc1O", "values": [{"measurement": "IP", "setting": "Homo sapiens [24]", "value": 1.5}, {"measurement": "Taste character", "setting": "Homo sapiens [25]", "value": 0}, {"measurement": "IW", "setting": "Homo sapiens [26]", "value": 180}, {"measurement": "Taste character", "setting": "Homo sapiens [27]", "value": 0}, {"measurement": "Taste character", "setting": "Homo sapiens [28]", "value": 50}, {"measurement": "Taste character", "setting": "Homo sapiens [29]", "value": 50}, {"measurement": "Judgments", "setting": "Homo sapiens [3]", "value": 1}, {"measurement": "Judgments", "setting": "Homo sapiens [30]", "value": 100}, {"measurement": "Taste character", "setting": "Homo sapiens [31]", "value": 0}, {"measurement": "Taste character", "setting": "Homo sapiens [32]", "value": 50}, {"measurement": "IM", "setting": "Homo sapiens [33]", "value": 190}]}
{"compound": "COc1ccc(CCC(=N)c2c(O)cc(OCC(=O)[O-])cc2O)cc1O.[Na+]", "values": [{"measurement": "IP", "setting": "Homo sapiens [1]", "value": 0}, {"measurement": "Judgments", "setting": "Homo sapiens [2]", "value": 0}, {"measurement": "Judgments", "setting": "Homo sapiens [3]", "value": 1}]}
{"compound": "COc1ccc(CCC(=O)c2c(O)cc(OC(CCCO)C(=O)[O-])cc2O)cc1O.[Na+]", "note": "(stereo not given)", "values": [{"measurement": "Taste character", "setting": "Homo sapiens [34]", "value": 0}, {"measurement": "IW", "setting": "Homo sapiens [35]", "value": 34}, {"measurement": "Judgments", "setting": "Homo sapiens [3]", "value": 4}, {"measurement": "Taste character", "setting": "Homo sapiens [36]", "value": 0}, {"measurement": "Judgments", "setting": "Homo sapiens [37]", "value": 0}, {"measurement": "Taste character", "setting": "Homo sapiens [38]", "value": 31}, {"measurement": "Taste character", "setting": "Homo sapiens [39]", "value": 0}, {"measurement": "Taste character", "setting": "Homo sapiens [40]", "value": 69}, {"measurement": "IP", "setting": "Homo sapiens [41]", "value": 0.1}, {"measurement": "IM", "setting": "Homo sapiens [42]", "value": 43}, {"measurement": "Taste character", "setting": "Homo sapiens [43]", "value": 69}]}
